The text below walks through data of ChEMBL document CHEMBL4706532, “New Seco-DSP derivatives as potent chemosensitizers” (Eur J Med Chem, 2020).

One series concerns HUVEC. The series can be described thus: Cytotoxicity against human HUVEC cells assessed as reduction in cell viability at 10 uM incubated for 48 hrs by MTT assay. It is filed as cell-based. In short, it runs like this: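 Cells plated at 3~5 × 10^3 per well and allowed 24 h before exposure to compound or DMSO (negative control) for 48 h. MTT was added for 4 h, formazan dissolved in DMSO and absorbance read at 490 nm. Inhibition was calculated relative to DMSO and blank.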
For orientation: Tetrazolium assays rely on reduction of a dye to a coloured formazan, in cell work by metabolically active cells.

A short description of series [1]: Cytotoxicity against human HOSEC cells assessed as reduction in cell viability at 10 uM incubated for 48 hrs by MTT assay. The series is classed as cell-based. The note with it: hose. In short, it runs like this: (§1)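 Cells plated at 3~5 × 10^3 per well and allowed 24 h before exposure to compound or DMSO (negative control) for 48 h. A2780/T and KB-VIN were grown in DMEM/F12 with 10% FBS, and HUVEC, HOSEC and T29 in RPMI-1640 with 10% FBS, all at 37 °C under 5% CO₂. MTT was added for 4 h, formazan dissolved in DMSO and absorbance read at 490 nm. Inhibition was calculated relative to DMSO and blank.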

Series [2] in a line: Cytotoxicity against human T29 cells assessed as reduction in cell viability at 10 uM incubated for 48 hrs by MTT assay. It is filed as cell-based. The note with it: t29, 48 h. In short, it runs like this: as §1
Series [3] has as its system A2780/Taxol. In words: Cytotoxicity against human A2780T cells assessed as reduction in cell viability at 10 uM incubated for 48 hrs by MTT assay. It is filed as cell-based. In short, it runs like this: as §1
Series [4] in a line: Reversal of multidrug resistance activity in P-gp overexpressing human A2780T cells assessed as potentiation of PTX-induced cytotoxicity by measuring reversal ratio at 10 uM incubated for 48 hrs in presence of paclitaxel by MTT assay. The series is classed as functional, A2780/Taxol. A digest of the protocol: (§2)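 Resistant cells were plated at 3~5 × 10^3 per well, given 24 h, then co-treated with test compound plus a range of anticancer drug concentrations (PTX for A2780/T, VCR for KB-VIN, cisplatin for A2780/CDDP) or DMSO for 48 h. Read-out was by MTT, 4 h at 37 °C, with absorbance at 490 nm. Reversal ratio = IC50 (drug alone) / IC50 (drug with compound).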

Series [5] can be described thus: Reversal of multidrug resistance activity in P-gp overexpressing human KB-VIN cells assessed as potentiation of VCR-induced cytotoxicity by measuring reversal ratio at 10 uM incubated for 48 hrs in presence of VCR by MTT assay. It is filed as functional. In short, it runs like this: as §2
Series [6] is described as follows: Reversal of multidrug resistance activity in human A2780/CDDP cells assessed as potentiation of CDDP-induced cytotoxicity by measuring reversal ratio at 10 uM incubated for 48 hrs in presence of CDDP by MTT assay. The series is classed as functional. A digest of the protocol: as §2
Series [7] relates to A2780/Taxol. The series can be described thus: Increase in P-gp expression in human A2780T cells at 10 uM incubated for 48 hrs by western blot analysis. The series is classed as functional, cell-based. In short, it runs like this:
(§3)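 A2780/T cells (about 5×10^5 per well) were allowed 24 h, then treated with compound at 10 µM for 48 h at 37 °C. Cells were lysed in RIPA buffer with 1 mM PMSF. Lysates (20 µg protein) were run on 12% SDS-PAGE and transferred to PVDF. Blots were blocked in 3% BSA and probed overnight at 4 °C with anti-P-gp or GAPDH antibody (1:1000), then with HRP secondary (1:10000) for 1 h. Detection was by ECL with densitometry.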
On the technique in general: Immunoblotting shows a protein as a band on a membrane.

The test system of series [8] is A2780T. The series can be described thus: Inhibition of P-gp mediated multidrug resistance activity in human A2780T cells assessed as increase in intracellular DOX accumulation at 10 uM incubated for 4 hrs in presence of doxorubicin by flow cytometry. The series is classed as cell-based. A digest of the protocol: (§4)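 A2780/T cells were seeded at about 5×10^5 per well and left 24 h. […] Cells were washed three times with ice-cold PBS and resuspended in cold PBS. DOX autofluorescence was measured by flow cytometry and by fluorescence/confocal microscopy. Data are given as mean ± SD.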

The species named for a further series is Homo sapiens. The series can be described thus: Stimulation of human membrane P-gp ATPase activity at 0.5 mM using MgATP as substrate preincubated with enzyme for 5 mins followed by substrate addition and measured after 120 mins by ADP-Glo luminescence assay relative to control. It is filed as cell membranes. As to conditions: time 125.0 min. A digest of the protocol: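 Reactions were started with 10 μL of 25 mM MgATP and run 120 min at 37 °C. ATP detection reagent was then added, and luminescence was read after about 20 min at room temperature (P-gp-Glo). Results are mean ± SD of three independent experiments.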
A general note: ADP-Glo first removes unused ATP, then detects ADP through luciferase.

Series [9] can be described thus: Cytotoxicity against human KB-VIN cells assessed as reduction in cell viability at 10 uM incubated for 48 hrs by MTT assay. The series is classed as cell-based. In short, it runs like this: as §1
Series [10] can be described thus: Reversal of multidrug resistance activity in P-gp overexpressing human A2780T cells assessed as potentiation of PTX-induced cytotoxicity by measuring reversal ratio at 1 uM incubated for 48 hrs in presence of paclitaxel by MTT assay. It is filed as functional, A2780/Taxol. In short, it runs like this: as §2
Series [11] relates to A2780/Taxol. The series can be described thus: Decrease in P-gp expression in human A2780T cells at 10 uM incubated for 48 hrs by western blot analysis. It is filed as functional, cell-based. A digest of the protocol:
as §3

For series [12], the system named is A2780T. In words: Inhibition of P-gp mediated multidrug resistance activity in human A2780T cells assessed as increase in intracellular DOX accumulation at 10 uM incubated for 4 hrs in presence of doxorubicin by fluorescence microsocopy. It is filed as cell-based. In short, it runs like this: as §4
Series [13] can be described thus: Reversal of multidrug resistance activity in P-gp overexpressing human A2780T cells assessed as potentiation of PTX-induced cytotoxicity by measuring reversal ratio at 200 nM incubated for 48 hrs in presence of paclitaxel by MTT assay.

Active and inactive are the calls of the source. The rule behind the calls is not given here.

Consider `CCOc1ccc2c(=O)cc(CC)oc2c1COC(=O)Cc1cc(OC)c(OC)c(OC)c1`, for which the Activity entry (in the series with HUVEC; in series [1]; in [2]; in the series on A2780/Taxol [3]; in [9]) was “Non-Toxic” in each case. For the same compound, the Ratio came to 677 in series [4]; 628 in [5]; 0.97 in series [6]; 4.13 in series [10]; 1.05 in [13]. Further, the result in the series on A2780/Taxol [7] was inactive. Further, the inhibition result in the series with A2780T [8] and with A2780T [12] was “Active” each time. In addition, the fold change (FC) in the series listed under Homo sapiens is 1.2. For the same compound, the inhibition result in the series on A2780/Taxol [11] was “inactive”.
Take `CCc1cc(=O)c2ccc(OC)c(COC(=O)c3cccc(N(C)C)c3)c2o1`: the Activity result (in the series on HUVEC; in series [1]; in [2]; in the series with A2780/Taxol [3]; in series [9]) was “Non-Toxic” each time. Besides, the Ratio was 484 in series [4], 234 in series [5] and 0.81 in series [6].
As for `CCc1cc(=O)c2ccc(OC(C)C)c(COC(=O)/C=C/c3ccc(OC)cc3)c2o1`, the Activity entry (with HUVEC; in [1]; in [2]; in the series with A2780/Taxol [3]; in series [9]) was “Non-Toxic” throughout. For the same compound, the Ratio turned out to be 490 in series [4], 342 in series [5] and 0.97 in [6].
`CCc1cc(=O)c2ccc(OC(C)C)c(COC(=O)/C=C/c3ccccc3)c2o1`: the Activity result (in the series on HUVEC; in series [1]; in series [2]; in the series on A2780/Taxol [3]; in series [9]) was “Non-Toxic” throughout. Also, the Ratio was 685 in [4], 466 in [5] and 0.81 in [6].
Consider `COc1ccc(CCN(C)CCCC(C#N)(c2ccc(OC)c(OC)c2)C(C)C)cc1OC` (centres undefined), for which the inhibition result with A2780T [8] and with A2780T [12] was “Active” each time. Moreover, in the series filed under Homo sapiens, the fold change (FC) was 1.8.
`CCc1cc(=O)c2ccc(OC(C)C)c(COC(=O)c3cc(OC)c(OC)c(OC)c3)c2o1`: the Activity entry (with HUVEC; in [1]; in [2]; in the series with A2780/Taxol [3]) was “Non-Toxic” throughout. Besides, the Ratio is recorded as 503 in [4] and 0.99 in series [6].
Turning to `CCOc1ccc2c(=O)cc(CC)oc2c1COC(=O)/C=C/c1ccc(OC)cc1`, the Activity result is “Non-Toxic” in the series with HUVEC; “Non-Toxic” in [1]; “Non-Toxic” in [2]; “Toxic” in the series with A2780/Taxol [3]; “Non-Toxic” in [9]. Also, the Ratio is greater than 1471 in series [4]; 299 in series [5]; 0.88 in [6]; 128 in series [10]; 1.05 in [13]. For the same compound, the result in the series with A2780/Taxol [7] was inactive. Further, the inhibition result in the series with A2780T [8] and in the series on A2780T [12] was “Active” in each case. This compound also yielded a fold change (FC) in the series filed under Homo sapiens of 1.2. For the same compound, in the series with A2780/Taxol [11], the inhibition entry was “inactive”.
As for `CCOc1ccc2c(=O)cc(CC)oc2c1COC(=O)c1cc(OC)c(OC)cc1OC`, the Activity result (in the series on HUVEC; in series [1]; in [2]; with A2780/Taxol [3]) was “Non-Toxic” in each case. The values for the Ratio in series [4] and in series [6] were 457 and 0.88, respectively.
As to `CCc1cc(=O)c2ccc(OC)c(COC(=O)c3cc(OC)c(OC)c(OC)c3)c2o1`, the Activity result (in the series with HUVEC; in [1]; in series [2]; with A2780/Taxol [3]; in series [9]) was “Non-Toxic” each time. Also, the Ratio in [4] is listed as 537; in series [5], 424; in series [6] it was 0.81.
`CCOc1ccc2c(=O)cc(CC)oc2c1COC(=O)/C=C/c1ccccc1`: the Activity result (in the series with HUVEC; in [1]; in series [2]; in the series with A2780/Taxol [3]; in series [9]) was “Non-Toxic” each time. Further, the Ratio worked out at 503 in [4]; 633 in series [5]; 0.92 in series [6]; 4.24 in series [10]; 1.05 in series [13]. Further, in the series with A2780/Taxol [7], the result was inactive. The inhibition entry with A2780T [8] and with A2780T [12] was “Active” throughout. In the series filed under Homo sapiens, the fold change (FC) stood at 1.2. The inhibition result with A2780/Taxol [11] was “inactive”.
On to `CCOc1ccc2c(=O)cc(CC)oc2c1COC(=O)c1cc(OC)c(OC)c(OC)c1`, for which the Activity result (in the series on HUVEC; in series [1]; in [2]; in the series with A2780/Taxol [3]; in [9]) was “Non-Toxic” in each case. Moreover, the Ratio in series [4] stood at 457; in series [5], 248; in series [6], 1.05.
As for `CCc1cc(=O)c2ccc(OC(C)C)c(COC(=O)Cc3cc(OC)c(OC)c(OC)c3)c2o1`, the Activity result (in the series on HUVEC; in series [1]; in [2]; in the series on A2780/Taxol [3]; in series [9]) was “Non-Toxic” each time. The Ratio in [4] is reported as 576; in [5], 604; in [10], 3.97; in [13], 1.05. In addition, in the series on A2780/Taxol [7], the outcome was inactive. Moreover, the inhibition entry in the series with A2780T [8] and in the series with A2780T [12] was “Active” each time. In the series filed under Homo sapiens, this compound showed a fold change (FC) of 1.2. For the same compound, in the series with A2780/Taxol [11], the inhibition entry is “inactive”.
